Results reported in ChEMBL document CHEMBL1671655, “Anidulafungin is fungicidal and exerts a variety of postantifungal effects against Candida albicans, C. glabrata, C. parapsilosis, and C. krusei isolates” (2009).
≈ marks a conversion by molar mass, not a printed value. Calls of active or inactive are those of the source. The rule behind the calls is not given here. Starred links: 1 amine or outer side, 2 acyl side, 3 side chain; linkers in the order of their positions; H or OH if unused. Positions of bridges follow the written chain, without caps; N, C: chain ends. Non-standard residues stand in square brackets, D forms with d. Residues, ends and D or L forms follow the SMILES beside them. *: point of attachment. pTerphenylCO(4''-OnC5H11) = CCCCCOc1ccc(-c2ccc(-c3ccc(C(=O)*)cc3)cc2)cc1; Orn(4R-OH,5R-OH) = O=C([C@H](C[C@@H](O)[C@@H](O)N[*:3])N[*:1])[*:2]; hTyr(3S-OH,4S-OH) = N[C@H](C(=O)O)[C@H](O)[C@@H](O)c1ccc(O)cc1; Pro(3S-OH,4S-Me) = C[C@H]1CN[C@H](C(=O)O)[C@H]1O; Hyp = O=C(O)[C@@H]1C[C@@H](O)CN1

Assays:
Candida parapsilosis [1] = assay: Increase in susceptibility to SDS in Candida parapsilosis isolate A assessed as cell wall damage at 4 times MIC after 1 hr relative to control; format: functional, organism-based
How it was run: (§1)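 Cells recovered 8 h after a 1-h drug exposure were grown in YPD with 1% glucose to exponential phase and adjusted to OD599 0.1. Undiluted culture and 10-fold serial dilutions were spotted onto YPD plates containing SDS (0.01 to 0.04%), then incubated 72 h at 30°C. Growth compared with unexposed control cells; triplicate.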

Candida albicans [2] = assay: Fungicidal activity against Candida albicans ATCC 90028 assessed as log reduction in bacterial count at 4 times MIC after drug exposure for 1 hr followed by washout measured after 48 hrs in the absence of drug by PAFE study; format: functional
How it was run: (§2)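 Starting inoculum ~1 x 10^5 to 5 x 10^5 CFU/ml in MOPS-buffered RPMI 1640 (pH 7.0) with drug at multiples of the CLSI M27-A3 MIC. After 1 h at 35°C, cells washed and centrifuged three times at 1,400 x g for 10 min, then resuspended in warm drug-free RPMI. Shaken at 35°C and plated on SDA at 0–48 h; CFU counted after 48 h. Run twice per isolate; means.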

Candida albicans [3] = assay: Fungicidal activity against Candida albicans isolate S assessed as log reduction in bacterial count at 4 times MIC after drug exposure for 1 hr followed by washout measured after 48 hrs in the absence of drug by PAFE study; format: functional; how it was run: as §2
Candida parapsilosis [4] = assay: Antifungal activity against Candida parapsilosis isolate A assessed as cell wall damage at MIC by Transmission electron microscopy; format: functional, organism-based
How it was run: (§3)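 Cells recovered 8 h after a 1-h drug exposure were grown on SDA for 24 h at 35°C. Colonies fixed at 4°C in 0.1 M cacodylate (pH 7.2) with 2% glutaraldehyde and 2% paraformaldehyde, ethanol-dehydrated and embedded in Lowicryl K4M. Thin sections examined by transmission EM.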

Candida parapsilosis [5] = assay: Antifungal activity against Candida parapsilosis isolate A coincubated with mouse J774 macrophages assessed as macrophage induced bacterial cell killing at 4 times MIC (reference value: 19 +/- 9 %); format: functional
Pichia kudriavzevii [6] = assay: Antifungal activity against Candida krusei isolate ATCC 6258 assessed as time period for bacterial growth inhibition at 4 times MIC after 1 hr drug exposure; format: functional
How it was run: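 Inoculum of about 1 x 10^5 to 5 x 10^5 CFU/ml in MOPS-buffered RPMI (pH 7.0), shaken at 35°C and exposed to drug for 1 h. Cells then washed and centrifuged three times and resuspended in drug-free warm RPMI. Samples plated on SDA at 0, 2, 4, 8, 12, 24 and 48 h, with CFU counted after 48 h at 35°C. Run twice per isolate; values are means.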

Nakaseomyces glabratus [7] = assay: Antifungal activity against Candida glabrata isolate 2 by CLSI M27-A3 broth microdilution method; format: functional
How it was run: (§4)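 CLSI M27-A3 broth microdilution in RPMI 1640 buffered to pH 7.0 with MOPS. Starting inoculum 0.5 x 10^3 to 2.5 x 10^3 cells/ml, incubated at 35°C. MIC read as the lowest concentration giving >50% growth reduction versus control. Each isolate tested on at least three occasions.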

Candida parapsilosis [8] = assay: Antifungal activity against Candida parapsilosis isolate A assessed as cell wall damage at 4 times MIC by Transmission electron microscopy; format: functional, organism-based; how it was run: as §3
Nakaseomyces glabratus [9] = assay: Antifungal activity against Candida glabrata isolate 3 by CLSI M27-A3 broth microdilution method; format: functional; how it was run: as §4
Candida albicans [10] = assay: Fungicidal activity against Candida albicans isolate 2 assessed as log reduction in bacterial count at 4 times MIC after drug exposure for 1 hr followed by washout measured after 48 hrs in the absence of drug by PAFE study; format: functional; how it was run: as §2
Candida parapsilosis [11] = assay: Fungicidal activity against Candida parapsilosis isolate S assessed as log reduction in bacterial count at MIC after drug exposure for 1 hr followed by washout measured after 48 hrs in the absence of drug by PAFE study; format: functional; details: Lodderomyces parapsilosis
How it was run: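 Inoculum about 1 x 10^5 to 5 x 10^5 CFU/ml in RPMI 1640 (MOPS, pH 7.0) with drug, shaken at 35°C for 1 h. Cells were then washed and centrifuged at 1,400 x g for 10 min (3 cycles) and resuspended in warm drug-free RPMI. Samples plated on SDA at 0, 2, 4, 8, 12, 24 and 48 h; CFU counted after 48 h at 35°C. Run twice per isolate; means.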

Candida albicans [12] = assay: Fungicidal activity against Candida albicans isolate S assessed as log reduction in bacterial count at MIC after drug exposure for 1 hr followed by washout measured after 48 hrs in the absence of drug by PAFE study; format: functional; how it was run: as §2
Pichia kudriavzevii [13] = assay: Increase in susceptibility to calcofluor white in Candida krusei isolate ATCC 6258 assessed as cell wall damage at 16 times MIC after 1 hr relative to control; format: functional, organism-based
How it was run: (§5)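 Cells recovered 8 h after a 1-h drug exposure were grown to exponential phase in YPD with 1% glucose and adjusted to OD599 0.1. Undiluted and 10-fold serially diluted cultures were spotted onto YPD plates containing calcofluor white, then incubated at 30°C for 72 h. Growth compared with no-drug control cells; triplicate.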

Candida albicans [14] = assay: Antifungal activity against Candida albicans isolate S by CLSI M27-A3 broth microdilution method; format: functional; how it was run: as §4
Candida albicans [15] = assay: Antifungal activity against Candida albicans isolate 1 by CLSI M27-A3 broth microdilution method; format: functional; how it was run: as §4
Pichia kudriavzevii [16] = assay: Antifungal activity against Candida krusei isolate 1 assessed as cell wall damage at MIC by Transmission electron microscopy; format: functional, organism-based; how it was run: as §3
Nakaseomyces glabratus [17] = assay: Increase in susceptibility to calcofluor white in Candida glabrata isolate 3 assessed as cell wall damage at MIC after 1 hr relative to control; format: functional, organism-based; how it was run: as §5
Candida albicans [18] = assay: Antifungal activity against Candida albicans isolate 2 by CLSI M27-A3 broth microdilution method; format: functional; how it was run: as §4
Candida albicans [19] = assay: Fungicidal activity against Candida albicans isolate 1 assessed as log reduction in bacterial count at MIC after 48 hrs by time-kill analysis; format: functional; details: isolate 1, 48 h
How it was run: (§6)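 Isolates subcultured twice on SDA, suspended to 0.5 McFarland, giving ~1 x 10^5 to 5 x 10^5 CFU/ml in MOPS-buffered RPMI 1640 (pH 7.0) with or without drug at multiples of MIC (MIC by CLSI M27-A3). Tubes shaken at 35°C with continuous drug. Sampled at 0–48 h, diluted 10-fold and plated on SDA; CFU counted after 48 h at 35°C. Run twice per isolate; means.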

Nakaseomyces glabratus [20] = assay: Antifungal activity against Candida glabrata isolate 1 by CLSI M27-A3 broth microdilution method; format: functional; how it was run: as §4
Pichia kudriavzevii [21] = assay: Fungicidal activity against Candida krusei isolate ATCC 6258 assessed as log reduction in bacterial count at 4 times MIC after 48 hrs by time-kill analysis; format: functional; details: isolate ATCC 6258, 48 h; how it was run: as §6
Candida parapsilosis [22] = assay: Antifungal activity against Candida parapsilosis assessed as time period for bacterial regrowth inhibition after 1 hr drug exposure; format: functional
Candida albicans [23] = assay: Increase in susceptibility to calcofluor white in Candida albicans isolate 1 assessed as cell wall damage at 16 times MIC after 1 hr relative to control; format: functional, organism-based; how it was run: as §5
Candida parapsilosis [24] = assay: Increase in susceptibility to SDS in Candida parapsilosis isolate 1 assessed as cell wall damage at 4 times MIC after 1 hr relative to control; format: functional, organism-based; how it was run: as §1
Pichia kudriavzevii [25] = assay: Antifungal activity against Candida krusei isolate 1 by CLSI M27-A3 broth microdilution method; format: functional; how it was run: as §4
Nakaseomyces glabratus [26] = assay: Fungicidal activity against Candida glabrata isolate 2 assessed as log reduction in bacterial count at 4 times MIC after 48 hrs by time-kill analysis; format: functional; details: isolate 2, 48 h; how it was run: as §6

## CCCCCOc1ccc(-c2ccc(-c3ccc(C(=O)N[C@H]4C[C@@H](O)[C@@H](O)NC(=O)[C@@H]5[C@@H](O)[C@@H](C)CN5C(=O)[C@H]([C@@H](C)O)NC(=O)[C@H]([C@H](O)[C@@H](O)c5ccc(O)cc5)NC(=O)[C@@H]5C[C@@H](O)CN5C(=O)[C@H]([C@@H](C)O)NC4=O)cc3)cc2)cc1 [ANIDULAFUNGIN] ({pTerphenylCO(4''-OnC5H11)}-[Orn(4R-OH,5R-OH)]T[Hyp][hTyr(3S-OH,4S-OH)]T[Pro(3S-OH,4S-Me)]; lactam 1-C)
Candida parapsilosis [1]
  Activity: Active
Candida albicans [2]
  log reduction: 1.89
Candida albicans [3]
  log reduction: 2.09 log CFU/ml
Candida parapsilosis [4]
  Activity: Active
Candida parapsilosis [5]
  inhibition (INH): 42%
Pichia kudriavzevii [6]
  Time: 8 h
Nakaseomyces glabratus [7]
  MIC: 0.03 µg/mL (≈ 0.0263 µM)
Candida parapsilosis [8]
  Activity: Active
Nakaseomyces glabratus [9]
  MIC: 0.03 µg/mL (≈ 0.0263 µM)
Candida albicans [10]
  log reduction: 1.24
Candida parapsilosis [11]
  log reduction: 0.41
Candida albicans [12]
  log reduction: 1.59 log CFU/ml
Pichia kudriavzevii [13]
  Activity: Active
Candida albicans [14]
  MIC: 0.008 µg/mL (≈ 0.00702 µM)
Candida albicans [15]
  MIC: 0.015 µg/mL (≈ 0.0132 µM)
Pichia kudriavzevii [16]
  Activity: Active
Nakaseomyces glabratus [17]
  Activity: Active
Candida albicans [18]
  MIC: 0.03 µg/mL (≈ 0.0263 µM)
Candida albicans [19]
  log reduction: 1.15 log CFU/ml
Nakaseomyces glabratus [20]
  MIC: 0.06 µg/mL (≈ 0.0526 µM)
Pichia kudriavzevii [21]
  log reduction: 2.94 log CFU/ml
Candida parapsilosis [22]
  Time: >=12 hr
Candida albicans [23]
  Activity: Active
Candida parapsilosis [24]
  Activity: Active
Pichia kudriavzevii [25]
  MIC: 0.03 µg/mL (≈ 0.0263 µM)
Nakaseomyces glabratus [26]
  log reduction: 1.87 log CFU/ml
